Experimental findings from ChEMBL document CHEMBL1125712 (J Med Chem, 1991) are described below.

Series [1] has as its system aldose reductase (Rattus norvegicus). The experiment in a line: In vivo inhibition of sorbitol accumulation in the rat following 10 mg/kg p.o. administration. The conditions noted are these: at 10 mg/kg.
For series [2], the system named is Rattus norvegicus. The series can be described thus: Compound was evaluated for the ED50(acute) in male Sprague-Dawley rats(n=4) treated with streptozotocin (85 mg/kg intravenously). Type of series: functional. In a few lines: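 Streptozotocin-diabetic rats (85 mg/kg iv) dosed by oral gavage, aqueous suspension or solution, at 4, 7 and 24 h. Killed at 27 h. […] ED50 from log linear regression.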

The test system of series [3] is Rattus norvegicus. The experiment in a line: Compound was evaluated for the ED50(chronic) in male Sprague-Dawley rats(n=5) treated with streptozotocin (85 mg/kg intravenously). The conditions noted are these: oral.
The target of series [4] is T1, Aldo-keto reductase family 1 member B1 (Homo sapiens, UniProt P15121). The experiment in a line: Inhibition of aldose reductase (aldo-keto reductase, AKR1B1) isolated from human placenta.
The species entered for another series is Homo sapiens. The experiment in a line: Compound was tested for the inhibition of sorbitol accumulation in washed human erythrocytes. In kind it is functional.
The species entered for series [5] is Rattus norvegicus. The series can be described thus: animal or person. In kind it is functional. Particulars: dose 25 mg/kg, route oral.
Series [6] in a line: Compound was evaluated for the apparent pKa (dioxane/water) in the ratio 1:1. In kind it is physicochemical. Particulars: dioxane/water 1:1.
Series [7] is described as follows: Compound was evaluated for the apparent pKa (dioxane/water) the ratio 2:1. Particulars: dioxane/water 2:1. Type of series: physicochemical.
Series [8] can be described thus: Partition coefficient (logP). In kind it is physicochemical. Particulars: octanol/water.
In series [9] the test system is Rattus norvegicus. The experiment in a line: Compound was evaluated for the ED50(chronic) in male Sprague-Dawley rats(n=5) treated with streptozotocin (85 mg/kg intravenously). The conditions noted are these: oral. The source holds these as a separate data set.
Series [10] is filed under the species Rattus norvegicus. The experiment in a line: Compound was tested for the inhibition of sorbitol accumulation in washed rat erythrocytes.
Series [11] in a line: Compound was evaluated for the partition coefficient (octanol/pH 7.4 buffer). Type of series: physicochemical. In a few lines:
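Partition measured between n-octanol and pH 7.4 buffer.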

In series [12] the target is T2, Aldo-keto reductase family 1 member B1 (Rattus norvegicus, UniProt P07943). The experiment in a line: Compound was tested for the inhibition of the rat lens aldose reductase using the substrate as glucose.
For series [13], the target named is T2, Aldo-keto reductase family 1 member B1. The series can be described thus: Compound was tested for the inhibition of the rat lens aldose reductase using the substrate as glyceraldehyde.
The subject of series [14] is Rattus norvegicus. The experiment in a line: Compound was evaluated in vivo for the inhibition of sorbitol accumulation administered orally at a dose of 5 mg/kg. In kind it is functional. The conditions noted are these: route oral.
The subject of series [15] is Rattus norvegicus. The series can be described thus: Compound was evaluated in vivo for the inhibition of sorbitol accumulation administered orally at a dose of 5 mg/kg; Not significant. In kind it is functional, organism-based. On the set-up: dose 5 mg/kg.
Series [16] can be described thus: Compound was evaluated for the apparent pKa (dioxane/water)the ratio 2:1. The conditions noted are these: dioxane/water 2:1. In kind it is physicochemical.
The target of series [17] is T1, Aldo-keto reductase family 1 member B1. The experiment in a line: Compound was evaluated for its ability to inhibit the aldose reductase isolated from human placentae; Inactive at 10E-4 M.
In series [18] the test system is Rattus norvegicus. The series can be described thus: Compound was evaluated in vivo for the inhibition of sorbitol accumulation administered orally at a dose of 0.25 mg/kg. Particulars: route oral. Type of series: functional.

The source made the active and inactive calls. No cut-off for these calls is given here.

As to `O=C(O)Cc1nn(Cc2nc3cc(Cl)cc(Cl)c3s2)c(=O)c2ccccc12`, the inhibition (commonly the relative decrease from the control value, in per cent) in [1] was 73%. The ED50 (as a rule, the midpoint of the dose-response relation) with Rattus norvegicus [2] (oral) amounted to 3.5 mg/kg; in the series on Rattus norvegicus [3] it was 2.8 mg/kg. In addition, in [4], the IC50 – broadly, the point on the concentration scale where inhibition reaches its midpoint – was 0.004 µM.

Turning to `COc1ccc2c(C(=S)N(C)CC(=O)O)cccc2c1C(F)(F)F` [TOLRESTAT], the 50% effect level in the series with Rattus norvegicus [3] (ED50) was put at a dose of 26 mg/kg. Moreover, the half-maximal inhibitory concentration (IC50) in the series listed under Homo sapiens was 0.015 µM.

In the series on Rattus norvegicus [2] (oral), `O=C(O)Cc1nn(Cc2nc3ccccc3s2)c(=O)c2ccccc12` yielded an ED50 of 18.5 mg/kg. Also, in the series listed under Rattus norvegicus [5], the inhibition in vivo (usually the drop in the measured response relative to a control, in per cent) at 25 mg/kg amounted to 67%. For the same compound, the IC50 in series [4] is 0.019 µM.

On to `O=C(O)c1nnc(O)c2ccccc12`, for which the pKa (commonly the negative logarithm of the acid dissociation constant) in [6] came to 5.49; in [7], 6.35. Also, the logP (usually a log measure of how a compound divides between an organic and an aqueous phase) in series [8] came out at 2.42.

For the compound `O=C(O)Cc1nn(Cc2nc3cc(C(F)(F)F)ccc3s2)c(=O)c2ccccc12` [ZOPOLRESTAT], the figures for the ED50 in the series with Rattus norvegicus [9] and with Rattus norvegicus [2] (iv) were 2 mg/kg and 3.6 mg/kg, respectively. Besides, the IC50 was 0.22 µM in the series listed under Rattus norvegicus [10], 0.01 µM in series [12] and 0.041 µM in series [13]. For the same compound, the figures for the pKa in series [6] and in [7] were 5.46 and 6.38, respectively. In addition, the logD (as a rule, lipophilicity at a set pH, counting ionised and neutral species) in series [11] was 0.55. For the same compound, in [8], the logP turned out to be 3.43.

The compound `O=C(O)Cc1nn(Cc2nc3cc(Cl)c(Cl)cc3s2)c(=O)c2ccccc12` returned an inhibition in vivo at 25 mg/kg in the series listed under Rattus norvegicus [5] of 34%. Further, in [4], half-maximal inhibition (IC50) was put at 0.42 µM.

Take `O=C(O)Cc1nn(Cc2nc3cc(F)cc(F)c3s2)c(=O)c2ccccc12`: the inhibition in series [1] worked out at 80%. In addition, the pKa came out at 5.47 in [6] and 6.38 in series [7]. The figures for the ED50 in the series with Rattus norvegicus [2] (oral) and in the series with Rattus norvegicus [3] were 3.2 mg/kg and 4 mg/kg, respectively. Further, the logD in series [11] was 0.05. This compound also had an IC50 in series [4] of 0.0063 µM. Besides, in series [8], the logP was determined as 3.01.

As to `O=C(O)Cc1nn(Cc2nc3cc(F)ccc3s2)c(=O)c2ccccc12`, the ED50 in the series with Rattus norvegicus [9] and in the series on Rattus norvegicus [2] (iv) was 5.3 mg/kg each time. In the series with Rattus norvegicus [14], this compound had an inhibition in vivo at 5 mg/kg of 60%. The pKa was 5.49 in series [6] and 6.35 in series [7]. The logD in [11] is -0.3. Moreover, in [4], the IC50 came to 0.0069 µM. The same compound yielded a logP in series [8] of 2.42.

In the case of `O=C(O)Cc1nn(Cc2nc3ccc(Cl)cc3s2)c(=O)c2ccccc12`, the inhibition in vivo at 25 mg/kg in the series listed under Rattus norvegicus [5] was found to be 61%. Moreover, the 50% inhibitory concentration (IC50) in [4] stood at 0.076 µM.

Regarding `CC(C)c1ccc2c(CC(=O)O)nn(Cc3nc4ccccc4s3)c(=O)c2c1`, the inhibition result with Rattus norvegicus [15] was “inactive”. Besides, the IC50 in series [4] was 0.11 µM.

`O=C(O)Cc1nn(Cc2nc3cc(Br)ccc3s2)c(=O)c2ccccc12`: the ED50 was found to be 4.9 mg/kg in the series on Rattus norvegicus [9] and 5.6 mg/kg in the series on Rattus norvegicus [2] (iv). Besides, the pKa in series [16] was determined as 6.35. The same compound gave an IC50 in series [4] of 0.0031 µM. Further, the logP in series [8] came to 3.35.

Turning to `CN1C(C(=O)Nc2nccs2)=C(O)c2ccccc2S1(=O)=O` [SUDOXICAM], in series [17], the IC50 entry was “Not Active”.

The compound `O=C1NC(=O)[C@@]2(CCOc3ccc(F)cc32)N1` [SORBINIL] showed an inhibition in vivo at 0.25 mg/kg in the series with Rattus norvegicus [18] of 40.1%. This compound gave an ED50 in the series with Rattus norvegicus [3] of 0.8 mg/kg.

In the series filed under Rattus norvegicus [5], `O=C(O)Cc1nn(Cc2nc3cc(F)c(F)cc3s2)c(=O)c2ccccc12` registered an inhibition in vivo at 25 mg/kg of 75%. In [4], this compound registered an IC50 of 0.068 µM.
